Entries after “also recorded” stand apart in the source; their conditions may differ.
What was measured:
[1] = molecular target: T1, GST-Bfl-1 (Homo sapiens, UniProt Q16548); test: High-throughput fluorescence polarization; format: binding; conditions: result in words
T1 sequence (Q16548 1-175): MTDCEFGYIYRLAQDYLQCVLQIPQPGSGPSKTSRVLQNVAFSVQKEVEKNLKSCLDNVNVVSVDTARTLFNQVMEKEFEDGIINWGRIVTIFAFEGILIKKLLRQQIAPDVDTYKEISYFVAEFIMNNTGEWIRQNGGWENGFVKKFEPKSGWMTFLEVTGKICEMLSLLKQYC

[2] = molecular target: T1, GST-Bfl-1; test: LanthaScreen TR-FRET assay, FITC-Bid BH3 peptide / GST-tagged protein; format: binding; conditions: result in words
Method in brief: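 Test compound at 10 concentrations (2-fold serial dilution, 10% DMSO), in duplicate wells. Preincubated 1 h at 4 °C with GST-Bfl-1 (7.4 nM working solution, Bis-Tris pH 7.0 buffer). Then FITC-Bid (5.6 nM) plus Tb-antibody (2.5 nM) working solution added, 4 h at room temperature in the dark. Read in time-resolved mode: excitation 340 nm, 0.1 ms delay, 1 ms integration, 5 reads averaged. Signal is the 520/490 nm ratio. Controls were buffer without protein and DMSO.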

[3] = tested on: H69AR small cell lung tumor cell; test: Cell-based viability study, tumor cell growth; parameters: species or system human; conditions: concentration of 10 μM; note [21]
[4] = tested on: mammalian cell line; test: Cell viability in a mammalian cell line; format: cell-based; conditions: note [21]

Structure (SMILES) | Potency of Bfl-1 inhibition in words (FP / assay not specified) [1] | further results
CN1CCN(C2=C(Cl)C(=O)N(c3ccc(Cl)c(Cl)c3)C2=O)CC1 [Compound 1] | submicromolar potency | Potency of Bfl-1 inhibition in words (TR-FRET) [2]: submicromolar potency; Inhibition of human H69AR small cell lung tumor cell growth [3]: inhibition of human H69AR small cell lung tumor cell growth was observed
O=C1C(Cl)=C(N2CCCCC2)C(=O)N1c1ccc(Cl)c(Cl)c1 [Compound 19] |  | Effect on cell viability ([4]; 15 μg/mL): decreased cell viability
CN(C)C1=C(Cl)C(=O)N(c2ccc(Cl)c(Cl)c2)C1=O [Compound 21] | equipotent to original hit 1; also recorded: Submicromolar | Effect on cell viability in a mammalian cell line ([4]; concentration not given): not inhibitory to cell viability
O=C1C(Cl)=C(N2CCOCC2)C(=O)N1c1ccc(Cl)c(Cl)c1 [Compound 22] | equipotent to original hit 1; also recorded: Submicromolar | 
C[C@@H]1CN(C2=C(Cl)C(=O)N(c3ccc(Cl)c(Cl)c3)C2=O)CCN1 [Compound 24] | equipotent to original hit 1; also recorded: Submicromolar | 
O=C1C(Cl)=C(N2CCN(CCO)CC2)C(=O)N1c1ccc(Cl)c(Cl)c1 [Compound 28] | Submicromolar | 
O=C1C(Cl)=C(N2CCN(CCOCCO)CC2)C(=O)N1c1ccc(Cl)c(Cl)c1 [Compound 29] | Submicromolar | 
O=C1C(Cl)=C(N2CCN(C/C=C/c3ccccc3)CC2)C(=O)N1c1ccc(Cl)c(Cl)c1 [Compound 38] | Submicromolar | 
